Screening results deposited in PubChem by several laboratories.
Measles CPE: protection of cells from measles virus; protection (pct of control), % at 4 µM; AID 841; hit rate 1.5% among 140,000; Measles virus-infected cells, CPE protection, absorbance; in the data active = protection mostly above about 24%, no sharp cut-off; inactive = mostly below about 26%
Mdm2 ligase inh: blocks human Mdm2 ubiquitin ligase activity; Q00987; cell-based MDM2 ubiquitination luciferase reporter, 2 h; 0 = plate control, 100 = twice control, blank-subtracted; signal enhancement, % at 5 µM; hit rate 0.11% among 210,000;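 active = signal enhancement of 30% or more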;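 also: luminescence tracks abundance of the self-degrading MDM2-luciferase fusion protein; higher signal means inhibition of MDM2 E3 ligase activity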
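Test system: mammalian cells stably expressing self-ubiquitinating, self-degrading MDM2 E3–luciferase fusion; Amount: 2000 cells in each well; Medium: DMEM; Schedule: 4 h settle plus 2 h compound, 37 °C; Technique: SteadyLite luciferase luminescence after 15 min room-temperature reagent incubation; Benchmarks: plate control and blank wells.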
NPY-Y1 PAM-ag: human NPY-Y1 potentiation or agonism, primary screen. NPY-Y1 expressing cells, potentiator/agonist activation. P25929. activation, % at 3.6 µM. hit rate 0.37% among 220,000. AID 1304; in the data active = activation above about 33%, passing the limit was not always enough;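 also: cells stimulated with NPY at EC10 then isoproterenol at EC100; 0% = low agonist plus stimulus and 100% = saturating agonist plus stimulus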
Target sequence (P25929 whole entry, looked up): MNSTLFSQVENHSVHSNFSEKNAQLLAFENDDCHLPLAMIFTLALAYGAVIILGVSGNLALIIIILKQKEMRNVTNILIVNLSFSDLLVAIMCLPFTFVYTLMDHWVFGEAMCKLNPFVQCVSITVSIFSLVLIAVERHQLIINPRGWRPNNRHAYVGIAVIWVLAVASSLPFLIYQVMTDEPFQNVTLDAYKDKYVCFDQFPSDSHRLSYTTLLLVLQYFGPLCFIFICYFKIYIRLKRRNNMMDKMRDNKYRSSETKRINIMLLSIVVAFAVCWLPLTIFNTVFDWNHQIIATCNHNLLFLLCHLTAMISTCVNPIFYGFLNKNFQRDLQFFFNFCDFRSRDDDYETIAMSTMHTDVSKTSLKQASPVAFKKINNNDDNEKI
NPY-Y2 PAM-ag: potentiators or agonists of human neuropeptide Y receptor Y2. P49146. cells expressing NPY-Y2, potentiator/agonist read-out. activation, % at 3.6 µM. hit rate 0.45% among 220,000; in the data active = activation above about 27%;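 also: cells stimulated with NPY near EC25 plus isoproterenol at EC100; 0% = vehicle plus submaximal agonist and 100% = vehicle plus saturating agonist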
NPY-Y2 antag: antagonists of human neuropeptide Y receptor Y2; P49146; hit rate 0.99% among 140,000; NPY-Y2 expressing cells, antagonist mode; inhibition, % at 2.7 µM;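 also: 0% = vehicle with agonist challenge and 100% = reference antagonist with challenge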
NPY-Y1 antag: blocks the human neuropeptide Y Y1 receptor. P25929. HEK293-CNG Y1 cells, membrane potential fluorescence; NPY at EC95, then isoproterenol. inhibition, % at 3.6 µM. hit rate 1% among 200,000. AID 1040;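 active = inhibition above the campaign mean inhibition of all tested compounds plus 3 SD, cut at about 20% in these data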;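 also: 0% = DMSO wells given NPY plus isoproterenol and 100% = isoproterenol alone without NPY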
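Test system: HEK293 cells co-expressing NPY Y1 receptor and cyclic-nucleotide gated channel; Also added: NPY (25 nM), isoproterenol (1 µM), Ro 20-1724 (25 µM); Compound dosing: one concentration, 3.6 µM, in 0.4% DMSO; Timing: dye 3 h, compound 60 min room temperature, stimulation 45 min; Technique: Membrane-potential fluorescent dye readout.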
NPY-Y1 ant conf: confirmation of human neuropeptide Y receptor Y1 antagonists. shares compounds with NPY-Y1 antag. AID 1254. HEK293-CNG NPY-Y1, membrane potential fluorescence, cAMP; NPY challenge against isoproterenol-raised cAMP. hit rate 21% among 1,200. inhibition, % at 3.6 µM; in the data active = inhibition above about 20%;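 also: 0% = vehicle with agonist plus stimulus and 100% = stimulus alone without agonist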
NPY-Y2 antag ct: counter-screen for NPY-Y1 antagonists: human NPY-Y2 antagonism; shares compounds with NPY-Y1 antag; HEK293 NPY-Y2 CNG membrane potential fluorescence; cells given NPY, then isoproterenol; inhibition, % at 3.6 µM; hit rate 28% among 1,200; AID 1255;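 also: 0% = DMSO with agonist challenge and 100% = reference antagonist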
Numbers without * were called inactive; x = no result given. Compounds with a hit are over-represented: about 2.8% of the library has one in this group of screens. Rule as the data show it, unless noted: active = inhibition above about 17%; inactive = the rest.

SMILES	Measles CPE	Mdm2 ligase inh	NPY-Y1 PAM-ag	NPY-Y2 PAM-ag	NPY-Y2 antag	NPY-Y1 antag	NPY-Y1 ant conf	NPY-Y2 antag ct
CC(=O)c1c(OC(=O)c2ccc(C)cc2)c2ccccc2n1C	71*	-11	-30	-27	15	34*	13	13
O=C(O)c1ccc(Cn2c(SCc3cc(=O)n4cc(Br)ccc4n3)nc3ccsc3c2=O)cc1	x	-3	26	10	x	-2	x	x
CC(C)CCNc1nc(-c2ccco2)c2c(c1C#N)CCCC2	17	-16	-34	-23	5	22*	1	5
CCCCC(CCC(=O)Nc1ccccc1C(=O)OCC)C(=O)O (stereo unspecified)	15	-2	-16	-64	11	23*	11	13
C/C=C(/C)C(=O)O[C@@H]1c2c(ccc3ccc(=O)oc23)OC(C)(C)[C@@H]1OC(=O)/C(C)=C\C	3	x	-25	-4	16	31*	17	8
COC(=O)c1c(NC(=O)C2COc3ccccc3O2)sc2c1CCN(Cc1ccccc1)C2 (stereo unspecified)	7	-13	-17	-28	15	22*	31*	24*
COc1cc(/C=N\NC(=O)CNC(=O)C(c2ccccc2)c2ccccc2)ccc1O	x	-16	11	3	x	x	x	x
CCN(CC)CCSc1nc2ccccc2c(=S)n1-c1ccccc1	x	-66	-50	-30	x	57*	20*	24*
CCC(C)(C)n1nnnc1CN(Cc1ccc(Cl)cc1)Cc1ccco1	10	-15	-37	-23	17	24*	17	14
O=C(N/N=C/c1cccc(OC(=O)c2ccco2)c1)c1ccc(F)cc1	6	-11	2	16	1	2	x	x
CCOc1c2ccc(C(=O)NCc3ccc(C(F)(F)F)cc3C(F)(F)F)cc2nn1C	1	-3	-7	0	2	-2	x	x
Clc1ccc(CN2C3=NCCCN3c3ccccc32)cc1	39	-21	-44	-18	14	9	x	x
Cc1ccc(-n2c(SC3CCOC3=O)nc3ccccc3c2=O)cc1 (stereo unspecified)	x	-17	13	-12	x	6	x	x
CC1CCC(C(C)C)C(OC(=O)Cn2c(-c3ccc(Br)cc3)[n+](C)c3ccccc32)C1 (stereo unspecified)	x	-5	-11	-13	x	44*	37*	41*
O=C(CCNc1ccc(Cl)cc1)c1cccs1	28	-15	-5	14	0	0	x	x
COC(=O)CC1C(=O)NCCN1C(=O)CSc1nc2ccccc2s1 (stereo unspecified)	x	0	5	0	x	0	x	x
COc1cccc(CC2(CO)CCCN(Cc3c(C)cc(C)cc3-n3cccn3)C2)c1 (stereo unspecified)	x	-16	-37	-39	x	38*	24*	20*
COc1ccc(OCC(=O)N/N=C/C=C/c2ccccc2)cc1	12	-7	-15	-16	9	23*	6	11
Cc1ccc(-n2cc(CNCCCn3ccnc3C)c(-c3ccc(F)cc3)n2)cc1	x	-8	-20	-33	x	28*	25*	35*
CCOC(=O)c1c(CSc2ccccc2)n(C)c2ccc(O)c(CN3CCOCC3)c12	x	-2	-57	-36	x	38*	30*	9
COc1ccc(CC2(CO)CCN(C(C)Cc3ccc(Cl)cc3)CC2)cc1 (stereo unspecified)	x	-13	-35	-89	x	26*	16	21*
NC(=O)Cn1c(S(=O)(=O)Cc2ccccc2)nc2ccccc21	x	x	-4	8	1	3	x	x
O=C(O)CC/C(=C\c1ccc(N2CCOCC2)c([N+](=O)[O-])c1)c1nc2ccccc2s1	x	-7	-54	-40	x	41*	54*	79*
Cc1ccc(-n2cccn2)c(CN2CCC(CO)(CCc3ccccc3)CC2)c1	x	-16	-29	-15	x	45*	20	19*
CCOC(=O)Cc1csc(N)n1	4	-12	0	4	1	1	x	x
SMILES	Measles CPE	Mdm2 ligase inh	NPY-Y1 PAM-ag	NPY-Y2 PAM-ag	NPY-Y2 antag	NPY-Y1 antag	NPY-Y1 ant conf	NPY-Y2 antag ct
COc1ccc(COc2cc(-c3cccc(OC)c3)nc3ccc(NC(=O)c4ccc(N(C)C)cc4)cc23)cc1	23	x	-32	-2	2	43*	-2	2
Clc1ccc(OCCOCCN2CCc3ccccc3C2)c(Cl)c1	6	-9	-28	-16	10	25*	8	8
COc1ccc(CN(CC2CCCO2)C(=O)c2cc3ccccc3oc2=O)cc1 (stereo unspecified)	x	-15	3	5	x	37*	0	1
O=C(c1cnn2c(C(F)(F)F)cc(-c3ccco3)nc12)N1CCCCCC1	10	-21	-19	-28	5	1	x	x
Cc1ccc(C(=O)Nc2cc([N+](=O)[O-])ccc2C)cc1	x	-1	1	0	x	4	x	x
CC(/C=C/c1cccc([N+](=O)[O-])c1)=N\NC(=O)c1ccncc1	21	-4	3	-11	1	5	x	x
O=C(Nc1ccc(CN2CCOCC2)cc1)c1ccc(-c2ccc(Br)cc2)o1	4	-33	-60	-39	13	31*	12	21*
Cc1[nH]n(-c2ccccc2)c(=O)c1/C=N/O	3	-18	6	-15	5	58*	1	3
Cc1ccccc1CSc1nnc(-c2cnccn2)n1C	x	5	10	7	x	x	x	x
Cc1cc(NC(=O)c2cc(C3CC3)on2)no1	x	1	-19	-38	x	-1	x	x
N#CC1=C(Nc2ccccc2)SC=C(c2ccc(Cl)c(Cl)c2)N=C1N1CCOCC1	5	-12	-26	-2	9	25*	8	14
COc1ccc(OC)c(C(c2nnnn2C2CCCC2)N2CCN(c3ccccc3F)CC2)c1 (stereo unspecified)	1	-2	6	-19	13	22*	6	8
Cc1c2c(nc3c(C(=O)NC4CCCCC4C)cnn13)CCCC2 (stereo unspecified)	6	-1	-22	-12	8	20*	13	22*
COc1ccc2c(c1)c(=O)oc1cc(OCC(=O)N3CCc4ccccc4C3)ccc12	2	-26	17	-3	0	8	x	x
c1ccc2c(c1)oc1c(N3CCOCC3)ncnc12	9	-8	-12	2	3	3	x	x
CC1CCCCC1NC(=O)CN1C(=O)CSc2cc(S(=O)(=O)N3CCCCCC3)ccc21 (stereo unspecified)	3	-9	-34	-11	16	31*	6	6
COc1ccc(-n2cc(CNCCCn3ccnc3)c(-c3cccc(F)c3)n2)cc1	x	4	-19	-16	x	22*	11	16
